Assay results reported in ChEMBL document CHEMBL1144027, “Synthesis and antimycobacterial evaluation of newer 1-cyclopropyl-1,4-dihydro-6-fluoro-7-(substituted secondary amino)-8-methoxy-5-(sub)-4-oxoquinoline-3-carboxylic acids” (Bioorg Med Chem, 2008).
In brackets after ≈: the same amount, converted by molar mass.

Key:
[1] = test system: Mycolicibacterium smegmatis; test: Antimycobacterial activity against Mycobacterium smegmatis MC2 by agar dilution method; assay type: functional
Procedure, shortened: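 Agar dilution in Middlebrook 7H11 agar with OADC, run along NCCLS-recommended lines; M. smegmatis ATCC 14468 (MC2); MIC determined in duplicate.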

[2] = test system: Mycobacterium tuberculosis; test: Antimycobacterial activity against Mycobacterium tuberculosis H37Rv by agar dilution method; assay type: functional
Procedure, shortened: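 Agar dilution MIC on Middlebrook 7H11 agar with OADC, following the NCCLS-recommended approach, run in duplicate. The MDR clinical isolate was resistant to isoniazid, rifampicin, ethambutol and ofloxacin.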

Mus musculus [3] = test: Phototoxicity in Swiss albino mouse assessed as ear thickness at 140 mg/kg, po after 48 hrs of irradiation; assay type: organism-based; parameters: dose 140 mg/kg, route oral; settings: in vivo
Procedure, shortened: (§1)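 Female Swiss albino mice (~2 months, 20-25 g), fasted ≥18 h, single 140 mg/kg oral gavage dose; groups of 6 (compound, lomefloxacin HCl 140 mg/kg, 0.5% carboxymethylcellulose vehicle 10 ml/kg); UV irradiation 4 h (~18 J/cm²) right after dosing; both ears scored for erythema, oedema, thickness pre-dose, at end of irradiation, and ~24-96 h; thickness given as mean of both ears ± SEM.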

Mus musculus [4] = test: (§2) Phototoxicity in Swiss albino mouse assessed as erythema incidence at 140 mg/kg, po after 48 hrs of irradiation; assay type: organism-based; parameters: dose 140 mg/kg, route oral; settings: in vivo; procedure, shortened: as §1
Mus musculus [5] = test: Phototoxicity in Swiss albino mouse assessed as erythema incidence at 140 mg/kg, po after 24 hrs of irradiation; assay type: organism-based; parameters: dose 140 mg/kg, route oral; settings: in vivo; procedure, shortened: as §1
Mus musculus [6] = test: Phototoxicity in Swiss albino mouse assessed as ear thickness at 140 mg/kg, po after 24 hrs of irradiation; assay type: organism-based; parameters: dose 140 mg/kg, route oral; settings: in vivo; procedure, shortened: as §1
Mus musculus [7] = test: Phototoxicity in Swiss albino mouse assessed as ear thickness at 140 mg/kg, po after 96 hrs of irradiation; assay type: organism-based; parameters: dose 140 mg/kg, route oral; settings: in vivo; procedure, shortened: as §1
[8] = biological target: DNA gyrase subunit B (Mycobacterium smegmatis (strain ATCC 700084 / mc(2)155), UniProt A0QNE0); test: Inhibition of Mycobacterium smegmatis MC2 DNA gyrase GyrB ATPase supercoiling activity; parameters: species or system Mycolicibacterium smegmatis
Sequence of DNA gyrase subunit B (Mycobacterium smegmatis (strain ATCC 700084 / mc(2)155), UniProt A0QNE0) (A0QNE0 whole entry): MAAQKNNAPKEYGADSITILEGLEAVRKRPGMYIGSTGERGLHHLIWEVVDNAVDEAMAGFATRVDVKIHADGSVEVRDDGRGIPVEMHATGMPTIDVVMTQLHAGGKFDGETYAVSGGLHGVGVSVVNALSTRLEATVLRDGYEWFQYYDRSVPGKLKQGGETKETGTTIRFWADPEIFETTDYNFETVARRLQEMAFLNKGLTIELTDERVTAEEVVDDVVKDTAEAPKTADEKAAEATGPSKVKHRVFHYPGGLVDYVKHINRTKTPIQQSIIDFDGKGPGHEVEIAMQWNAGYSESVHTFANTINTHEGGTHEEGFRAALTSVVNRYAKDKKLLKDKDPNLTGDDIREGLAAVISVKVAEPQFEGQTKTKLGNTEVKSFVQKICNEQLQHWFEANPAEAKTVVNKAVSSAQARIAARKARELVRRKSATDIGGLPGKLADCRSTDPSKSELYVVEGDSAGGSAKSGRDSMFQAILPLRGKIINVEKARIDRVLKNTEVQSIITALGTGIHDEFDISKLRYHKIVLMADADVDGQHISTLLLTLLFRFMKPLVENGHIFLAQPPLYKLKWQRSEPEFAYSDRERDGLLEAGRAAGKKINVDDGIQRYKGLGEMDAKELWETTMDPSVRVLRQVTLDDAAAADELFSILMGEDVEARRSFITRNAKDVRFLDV
Procedure, shortened: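 Gyrase purified from M. smegmatis MC2 cells; compounds in DMSO pre-incubated with enzyme, then 400 ng relaxed pUC18 added in 35 mM Tris-HCl pH 7.5, 5 mM MgCl2, 25 mM K glutamate, 2 mM spermidine, 2 mM ATP, BSA, tRNA, 5% glycerol; 30 min; heat-stopped 65 °C 15 min; agarose gel, ethidium bromide staining; ciprofloxacin 10 µg/ml and 5% DMSO controls.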

Mus musculus [9] = test: Phototoxicity in Swiss albino mouse assessed as erythema incidence at 140 mg/kg, po after 96 hrs of irradiation; assay type: organism-based; parameters: dose 140 mg/kg, route oral; settings: in vivo; procedure, shortened: as §1
Vero = test: Cytotoxicity against african green monkey Vero cells after 72 hrs by MTT assay; assay type: cell-based; settings: Chlorocebus sabaeus
Procedure, shortened: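 Mammalian Vero cells exposed to compounds at 62.5 µg/ml for 72 h; viability read by cellular conversion of MTT to formazan (Cell Titer 96 non-radioactive proliferation assay).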

Mus musculus [10] = test: Phototoxicity in Swiss albino mouse assessed as ear thickness at 140 mg/kg, po after 72 hrs of irradiation; assay type: organism-based; parameters: dose 140 mg/kg, route oral; settings: in vivo; procedure, shortened: as §1
Mus musculus [11] = test: Phototoxicity in Swiss albino mouse assessed as ear thickness at 140 mg/kg, po after 4 hrs of irradiation; assay type: organism-based; parameters: dose 140 mg/kg, route oral; settings: in vivo; procedure, shortened: as §1
Mus musculus [12] = test: as §2; assay type: organism-based; parameters: dose 140 mg/kg, route oral; settings: in vivo; procedure, shortened: as §1; remark: listed apart in the source

Row | SMILES | MIC [1] [µM] | MIC [2] [µM] | IC50 (Vero) [µM] | other results
1 | COc1c(N2CCC(O)(c3ccc(Cl)cc3)CC2)c(F)cc2c(=O)c(C(=O)O)cn(C3CC3)c12 | 12.8 (≈ 6.25 µg/mL) | 6.43 (≈ 3.13 µg/mL) |  | 
2 | COc1c(N2CC(C)OC(C)C2)c(F)c([N+](=O)[O-])c2c(=O)c(C(=O)O)cn(C3CC3)c12 (stereo not drawn) | 1.79 (≈ 0.779 µg/mL) | 0.89 (≈ 0.388 µg/mL) | 144 | Activity (Mus musculus [3]): 0.36 mm; Activity (Mus musculus [4]): Non-toxic; Activity (Mus musculus [5]): Non-toxic; Activity (Mus musculus [6]): 0.35 mm; Activity (Mus musculus [7]): 0.33 mm; IC50 [8]: 115 µM; Activity (Mus musculus [9]): Non-toxic; Activity (Mus musculus [10]): 0.34 mm; Activity (Mus musculus [11]): 0.29 mm; Activity (Mus musculus [12]): Non-toxic
3 | COc1c(N2COCC2(C)C)c(F)cc2c(=O)c(C(=O)O)cn(C3CC3)c12 | 16.6 (≈ 6.25 µg/mL) | 4.14 (≈ 1.56 µg/mL) | 166 | 
4 | COc1c(N2CCn3cc(C(=O)O)nc3C2)c(F)c([N+](=O)[O-])c2c(=O)c(C(=O)O)cn(C3CC3)c12 | 6.42 (≈ 3.13 µg/mL) | 3.12 (≈ 1.52 µg/mL) | 128 | 
5 | COc1c(N2COCC2(C)C)c(F)c([N+](=O)[O-])c2c(=O)c(C(=O)O)cn(C3CC3)c12 | 3.7 (≈ 1.56 µg/mL) | 1.85 (≈ 0.78 µg/mL) | 148 | 
6 | COc1c(N2CCC(n3c(=O)[nH]c4cc(Cl)ccc43)CC2)c(F)c([N+](=O)[O-])c2c(=O)c(C(=O)O)cn(C3CC3)c12 | 10.9 (≈ 6.25 µg/mL) | 5.47 (≈ 3.13 µg/mL) |  | 
7 | CCN(CC)C(=O)C1CCCN(c2c(F)c([N+](=O)[O-])c3c(=O)c(C(=O)O)cn(C4CC4)c3c2OC)C1 (stereo not drawn) | 12.4 (≈ 6.25 µg/mL) | 1.55 (≈ 0.782 µg/mL) | 124 | 
8 | COc1c(N2CCC(N3CCCCC3)CC2)c(F)c([N+](=O)[O-])c2c(=O)c(C(=O)O)cn(C3CC3)c12 | 12.8 (≈ 6.25 µg/mL) | 6.41 (≈ 3.13 µg/mL) |  | 
9 | COc1c(N2CCN(C(=O)c3ccco3)CC2)c(F)cc2c(=O)c(C(=O)O)cn(C3CC3)c12 | 13.7 (≈ 6.25 µg/mL) | 13.7 (≈ 6.25 µg/mL) |  | 
10 | COc1c(N2CCc3ccccc3C2C(=O)NC(C)(C)C)c(F)cc2c(=O)c(C(=O)O)cn(C3CC3)c12 (stereo not drawn) | 49.3 (≈ 25 µg/mL) | 12.3 (≈ 6.25 µg/mL) |  | 
11 | COc1c(N2CCC3(CC2)OCCO3)c(F)c([N+](=O)[O-])c2c(=O)c(C(=O)O)cn(C3CC3)c12 | 6.75 (≈ 3.13 µg/mL) | 0.84 (≈ 0.389 µg/mL) | 135 | 
12 | COc1c(N2CCC(O)(c3ccc(Cl)cc3)CC2)c(F)c([N+](=O)[O-])c2c(=O)c(C(=O)O)cn(C3CC3)c12 | 11.8 (≈ 6.25 µg/mL) | 5.88 (≈ 3.13 µg/mL) |  | 
13 | COc1c(N2CCc3ccccc3C2C(=O)NC(C)(C)C)c(F)c([N+](=O)[O-])c2c(=O)c(C(=O)O)cn(C3CC3)c12 (stereo not drawn) | 2.82 (≈ 1.56 µg/mL) | 1.41 (≈ 0.779 µg/mL) | 113 | IC50 [8]: > 90.5 µM
14 | COc1c(N2CCC(N3CCCCC3)CC2)c(F)cc2c(=O)c(C(=O)O)cn(C3CC3)c12 | 14.1 (≈ 6.25 µg/mL) | 7.06 (≈ 3.13 µg/mL) |  | 
15 | COc1c(N2CCN(C)C(c3ccccc3)C2)c(F)c([N+](=O)[O-])c2c(=O)c(C(=O)O)cn(C3CC3)c12 (stereo not drawn) | 6.3 (≈ 3.13 µg/mL) | 3.14 (≈ 1.56 µg/mL) | 126 | 
16 | COc1c(N2CCC(n3c(=O)[nH]c4cc(Cl)ccc43)CC2)c(F)cc2c(=O)c(C(=O)O)cn(C3CC3)c12 | 5.94 (≈ 3.13 µg/mL) | 5.94 (≈ 3.13 µg/mL) |  | 
17 | COc1c(N2CCN(C(c3ccccc3)c3ccc(Cl)cc3)CC2)c(F)c([N+](=O)[O-])c2c(=O)c(C(=O)O)cn(C3CC3)c12 (stereo not drawn) | 10.3 (≈ 6.25 µg/mL) | 1.28 (≈ 0.777 µg/mL) | 103 | 
18 | COc1c(N2CCSCC2)c(F)c([N+](=O)[O-])c2c(=O)c(C(=O)O)cn(C3CC3)c12 | 3.68 (≈ 1.56 µg/mL) | 1.84 (≈ 0.779 µg/mL) | 148 | IC50 [8]: > 118 µM
19 | COc1c(N2CCN(C(=O)C3COc4ccccc4O3)CC2)c(F)c([N+](=O)[O-])c2c(=O)c(C(=O)O)cn(C3CC3)c12 (stereo not drawn) | 2.74 (≈ 1.56 µg/mL) | 1.37 (≈ 0.779 µg/mL) | 110 | IC50 [8]: > 87.9 µM
20 | COc1c(N2CCN(Cc3ccc4c(c3)OCO4)CC2)c(F)cc2c(=O)c(C(=O)O)cn(C3CC3)c12 | 3.15 (≈ 1.56 µg/mL) | 1.57 (≈ 0.778 µg/mL) | 126 | IC50 [8]: > 101 µM
21 | COc1c(N2CCN(C(c3ccccc3)c3ccc(Cl)cc3)CC2)c(F)cc2c(=O)c(C(=O)O)cn(C3CC3)c12 (stereo not drawn) | 44.5 (≈ 25 µg/mL) | 11.1 (≈ 6.25 µg/mL) |  | 
22 | COc1c(N2CCN(Cc3ccc4c(c3)OCO4)CC2)c(F)c(N)c2c(=O)c(C(=O)O)cn(C3CC3)c12 | 6.13 (≈ 3.13 µg/mL) | 3.06 (≈ 1.56 µg/mL) |  | 
23 | COc1c(N2CCN(C(=O)c3ccco3)CC2)c(F)c([N+](=O)[O-])c2c(=O)c(C(=O)O)cn(C3CC3)c12 | 12.5 (≈ 6.25 µg/mL) | 6.25 (≈ 3.13 µg/mL) |  | 
24 | CCN(CC)C(=O)C1CCCN(c2c(F)cc3c(=O)c(C(=O)O)cn(C4CC4)c3c2OC)C1 (stereo not drawn) | 0.85 (≈ 0.391 µg/mL) | 1.69 (≈ 0.777 µg/mL) | 136 | Activity (Mus musculus [3]): 0.37 mm; Activity (Mus musculus [4]): Non-toxic; Activity (Mus musculus [5]): Non-toxic; Activity (Mus musculus [6]): 0.36 mm; Activity (Mus musculus [7]): 0.39 mm; IC50 [8]: > 109 µM; Activity (Mus musculus [9]): Non-toxic; Activity (Mus musculus [10]): 0.39 mm; Activity (Mus musculus [11]): 0.38 mm; Activity (Mus musculus [12]): Non-toxic
25 | COc1ccc(CC2C3=C(CCCC3)CCN2c2c(F)cc3c(=O)c(C(=O)O)cn(C4CC4)c3c2OC)cc1 (stereo not drawn) | 2.93 (≈ 1.56 µg/mL) | 1.46 (≈ 0.778 µg/mL) | 117 | IC50 [8]: 75.1 µM
26 | COc1c(N2CCN(C)C(c3ccccc3)C2)c(F)cc2c(=O)c(C(=O)O)cn(C3CC3)c12 (stereo not drawn) | 27.7 (≈ 12.5 µg/mL) | 13.8 (≈ 6.25 µg/mL) |  | 
27 | COc1c(N2CC(C)OC(C)C2)c(F)cc2c(=O)c(C(=O)O)cn(C3CC3)c12 (stereo not drawn) | 16 (≈ 6.25 µg/mL) | 3.99 (≈ 1.56 µg/mL) | 160 | 
28 | COc1ccc(CC2C3=C(CCCC3)CCN2c2c(F)c(N)c3c(=O)c(C(=O)O)cn(C4CC4)c3c2OC)cc1 (stereo not drawn) | 5.72 (≈ 3.13 µg/mL) | 2.85 (≈ 1.56 µg/mL) | 114 | 
29 | COc1c(N2CCSCC2)c(F)cc2c(=O)c(C(=O)O)cn(C3CC3)c12 | 4.12 (≈ 1.56 µg/mL) | 2.06 (≈ 0.78 µg/mL) | 165 | 
30 | COc1c(N2CCn3cc(C(=O)O)nc3C2)c(F)cc2c(=O)c(C(=O)O)cn(C3CC3)c12 | 7.08 (≈ 3.13 µg/mL) | 3.53 (≈ 1.56 µg/mL) | 141 | 
